# Data: ChEMBL document CHEMBL1154676, “Synthetic mRNA splicing modulator compounds with in vivo antitumor activity” (J Med Chem, 2009)
# Tests used:
# [1] = system: U-251; test: Growth inhibition of human U251 cells by sulforhodamine B assay; type: functional
# [2] = system: SNB-75; test: Growth inhibition of human SNB75 cells by sulforhodamine B assay; type: functional
# [3] = system: SF-295; test: Growth inhibition of human SF295 cells by sulforhodamine B assay; type: functional
# [4] = system: SF-268; test: Growth inhibition of human SF268 cells by sulforhodamine B assay; type: functional
# [5] = system: KM12; test: Growth inhibition of human KM12 cells by sulforhodamine B assay; type: functional
# [6] = system: HT-29; test: Growth inhibition of human HT-29 cells by sulforhodamine B assay; type: functional
# [7] = system: HCC 2998; test: Growth inhibition of human HCC2998 cells by sulforhodamine B assay; type: functional
# [8] = system: NCI-H23; test: Growth inhibition of human NCI-H23 cells by sulforhodamine B assay; type: functional
# [9] = system: EKVX; test: Growth inhibition of human EKVX cells by sulforhodamine B assay; type: functional
# [10] = system: A549; test: Growth inhibition of human A549 cells by sulforhodamine B assay; type: functional
# [11] = system: MOLT-4; test: Growth inhibition of human MOLT4 cells by sulforhodamine B assay; type: functional
# [12] = system: K562; test: Growth inhibition of human K562 cells by sulforhodamine B assay; type: functional
# [13] = system: HL-60(TB); test: Growth inhibition of human HL-60(TB) cells by sulforhodamine B assay; type: functional
# [14] = Cytotoxicity against human BT-12 cells after 72 hrs by XTT assay; type: functional, cell-based; settings: BT-12, 72 h
# Procedure, shortened: (§1)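 Cells grown at 37 °C, 5% CO2; HFF in DMEM with 10% FBS, PrEC in prostate epithelial growth medium. Adherent lines seeded overnight, suspension lines same day; compounds diluted from DMSO stocks into media at various final concentrations, 72 h exposure. XTT reagent added 4 h, absorbance 490 nm (reference 690 nm). Growth as % of vehicle; IC50 from sigmoidal dose-response fit; mean ± SEM, three independent experiments.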
# [15] = Cytotoxicity against human BT-14 cells after 72 hrs by XTT assay; type: functional, cell-based; settings: BT-14, 72 h; procedure, shortened: as §1
# [16] = system: Ramos; test: Cytotoxicity against human Ramos cells after 72 hrs by XTT assay; type: functional, cell-based; procedure, shortened: as §1
# [17] = system: PANC-1; test: Cytotoxicity against human PANC1 cells after 72 hrs by XTT assay; type: functional, cell-based; settings: PANC-1, 72 h; procedure, shortened: as §1
# [18] = system: SK-MEL-2; test: Cytotoxicity against human SK-MEL-2 cells after 72 hrs by XTT assay; type: functional, cell-based; settings: SK-MEL-2, 72 h; procedure, shortened: as §1
# [19] = system: WiDr; test: Cytotoxicity against human WiDr cells after 72 hrs by XTT assay; type: functional, cell-based; procedure, shortened: as §1
# [20] = system: JVM-2; test: Cytotoxicity against human JVM2 cells after 72 hrs by XTT assay; type: functional, cell-based; settings: JVM-2, 72 h; procedure, shortened: as §1
# [21] = system: Mus musculus; test: Toxicity in NOD/SCID mouse assessed as phosphorus level at 5 to 50 mg/kg, iv and po for 5 days; type: organism-based; parameters: dose 5-50 mg/kg, route oral; settings: in vivo, 120 h
# [22] = system: Mus musculus; test: Toxicity in NOD/SCID mouse assessed as thrombocytopenia at 5 to 50 mg/kg, iv and po for 5 days; type: organism-based; parameters: dose 5-50 mg/kg, route oral; settings: in vivo, 120 h
# [23] = system: Mus musculus; test: Toxicity in NOD/SCID mouse assessed as weight loss at 5 to 50 mg/kg, iv and po for 5 days after 1 week; type: organism-based; parameters: dose 5-50 mg/kg, route oral; settings: in vivo, 168 h
# [24] = system: Mus musculus; test: Toxicity in NOD/SCID mouse assessed as total necropsies at 5 to 50 mg/kg, […] for 5 days; type: organism-based; parameters: dose 5-50 mg/kg; settings: in vivo, po, 120 h
# [25] = system: Mus musculus; test: Toxicity in NOD/SCID mouse transplanted with human JeKo1 cells assessed as fatalities at 5 to 50 mg/kg, iv and po for 5 days; type: organism-based; parameters: dose 5-50 mg/kg, route oral; settings: in vivo, 120 h
# [26] = system: Mus musculus; test: Toxicity in NOD/SCID mouse assessed as blood urea nitrogen level at 5 to 50 mg/kg, iv and po for 5 days; type: organism-based; parameters: dose 5-50 mg/kg, route oral; settings: in vivo, 120 h
# [27] = system: Mus musculus; test: Toxicity in NOD/SCID mouse assessed as complete blood counts level at 5 to 50 mg/kg, […] for 5 days; type: organism-based; parameters: dose 5-50 mg/kg; settings: in vivo, po, 120 h
# [28] = system: T47D; test: Growth inhibition of human T47D cells by sulforhodamine B assay; type: functional
# [29] = system: BT-549; test: Growth inhibition of human BT549 cells by sulforhodamine B assay; type: functional
# [30] = system: DU-145; test: Growth inhibition of human DU145 cells by sulforhodamine B assay; type: functional
# [31] = system: UO-31; test: Growth inhibition of human UO31 cells by sulforhodamine B assay; type: functional
# [32] = system: SN12C; test: Growth inhibition of human SN12C cells by sulforhodamine B assay; type: functional
# [33] = system: CAKI-1; test: Growth inhibition of human Caki1 cells by sulforhodamine B assay; type: functional
# [34] = system: 786-0; test: Growth inhibition of human 786-0 cells by sulforhodamine B assay; type: functional
# [35] = system: SK-OV-3; test: Growth inhibition of human SKOV3 cells by sulforhodamine B assay; type: functional
# [36] = system: OVCAR-8; test: Growth inhibition of human OVCAR8 cells by sulforhodamine B assay; type: functional
# [37] = system: OVCAR-4; test: Growth inhibition of human OVCAR4 cells by sulforhodamine B assay; type: functional
# [38] = system: UACC-257; test: Growth inhibition of human UACC257 cells by sulforhodamine B assay; type: functional
# [39] = system: LOX IMVI; test: Growth inhibition of human LOXIMVI cells by sulforhodamine B assay; type: functional
# [40] = read-out: Log10GI50 (converted)
# [41] = read-out: Log10LC50 (converted)
structure (smiles),measurement,setting,value
CC(/C=C/[C@@H]1C[C@]2(CO2)CC(C)(C)O1)=C\C[C@H]1CC[C@@H](NC(=O)/C=C\[C@H](C)OC(=O)C(C)C)CC1,GI50,[1]; [40],0.363 µM
same,CC50,[1]; [41],> 100 µM
same,TGI,[1]; read-out: Log10TGI (converted),> 100 µM
same,GI50,[2]; [40],5.37 µM
same,CC50,[2]; [41],> 100 µM
same,TGI,[2]; read-out: Log10TGI (converted),> 100 µM
same,GI50,[3]; [40],0.339 µM
same,CC50,[3]; [41],> 100 µM
same,TGI,[3]; read-out: Log10TGI (converted),2.51 µM
same,GI50,[4]; [40],0.263 µM
same,CC50,[4]; [41],> 100 µM
same,TGI,[4]; read-out: Log10TGI (converted),> 100 µM
same,GI50,[5]; [40],0.309 µM
same,CC50,[5]; [41],> 100 µM
same,TGI,[5]; read-out: Log10TGI (converted),> 100 µM
same,GI50,[6]; [40],0.191 µM
same,CC50,[6]; [41],> 100 µM
same,TGI,[6]; read-out: Log10TGI (converted),10 µM
same,GI50,[7]; [40],3.47 µM
same,CC50,[7]; [41],> 100 µM
same,TGI,[7]; read-out: Log10TGI (converted),> 100 µM
same,GI50,[8]; [40],0.537 µM
same,CC50,[8]; [41],> 100 µM
same,TGI,[8]; read-out: Log10TGI (converted),33.9 µM
same,GI50,[9]; [40],0.676 µM
same,CC50,[9]; [41],> 100 µM
same,TGI,[9]; read-out: Log10TGI (converted),12.9 µM
same,GI50,[10]; [40],0.912 µM
same,CC50,[10]; [41],> 100 µM
same,TGI,[10]; read-out: Log10TGI (converted),> 100 µM
same,GI50,[11]; [40],0.0479 µM
same,CC50,[11]; [41],> 100 µM
same,TGI,[11]; read-out: Log10TGI (converted),5.62 µM
same,GI50,[12]; [40],0.0457 µM
same,CC50,[12]; [41],> 100 µM
same,TGI,[12]; read-out: Log10TGI (converted),> 100 µM
same,GI50,[13]; [40],0.129 µM
same,CC50,[13]; [41],74.1 µM
same,TGI,[13]; read-out: Log10TGI (converted),0.525 µM
same,IC50,[14],2.79 µM
same,IC50,[15],1.34 µM
same,IC50,[16],0.08 µM
same,IC50,[17],3.87 µM
same,IC50,[18],0.29 µM
same,IC50,[19],0.91 µM
same,IC50,[20],0.19 µM
same,Activity,[21],Non-toxic
same,Activity,[22],Non-toxic
same,Activity,[23],Non-toxic
same,Activity,[24],Non-toxic
same,Activity,[25],Non-toxic
same,Activity,[26],Non-toxic
same,Activity,[27],Non-toxic
same,GI50,[28]; [40],0.389 µM
same,CC50,[28]; [41],> 100 µM
same,TGI,[28]; read-out: Log10TGI (converted),14.5 µM
same,GI50,[29]; [40],0.138 µM
same,CC50,[29]; [41],> 100 µM
same,TGI,[29]; read-out: Log10TGI (converted),0.776 µM
same,GI50,[30]; [40],0.55 µM
same,CC50,[30]; [41],> 100 µM
same,TGI,[30]; read-out: Log10TGI (converted),> 100 µM
same,GI50,[31]; [40],3.98 µM
same,CC50,[31]; [41],> 100 µM
same,TGI,[31]; read-out: Log10TGI (converted),> 100 µM
same,GI50,[32]; [40],1.23 µM
same,CC50,[32]; [41],> 100 µM
same,TGI,[32]; read-out: Log10TGI (converted),> 100 µM
same,GI50,[33]; [40],0.302 µM
same,CC50,[33]; [41],> 100 µM
same,TGI,[33]; read-out: Log10TGI (converted),2.14 µM
same,GI50,[34]; [40],2.63 µM
same,CC50,[34]; [41],> 100 µM
same,TGI,[34]; read-out: Log10TGI (converted),> 100 µM
same,GI50,[35]; [40],0.912 µM
same,CC50,[35]; [41],> 100 µM
same,TGI,[35]; read-out: Log10TGI (converted),> 100 µM
same,GI50,[36]; [40],0.24 µM
same,CC50,[36]; [41],> 100 µM
same,TGI,[36]; read-out: Log10TGI (converted),> 100 µM
same,GI50,[37]; [40],1.51 µM
same,CC50,[37]; [41],> 100 µM
same,TGI,[37]; read-out: Log10TGI (converted),> 100 µM
same,GI50,[38]; [40],3.63 µM
same,CC50,[38]; [41],> 100 µM
same,TGI,[38]; read-out: Log10TGI (converted),45.7 µM
same,GI50,[39]; [40],0.0794 µM
same,CC50,[39]; [41],55 µM
